From article PMC9425296 (Journal of the American Chemical Society, 2022) come the findings set out here.

*1 amine or outer side, *2 acyl side, *3 side chain or, on linkers, in order; H or OH if unused. Where a SMILES comes first, the peptide text is derived from it. Bridges are numbered along the chain shown (N, C = ends). [ ]: non-standard residue; d: D form. X1 = O=C([C@@H]1C[C@H](SCc2cccc(C[*:3])c2)CN1[*:1])[*:2]

Assay [1] concerns five human paralogs in the GABARAP/LC3 family (GABARAP, GABARAP-L1, GABARAP-L2, LC3A, LC3B). The assay can be described thus: FP binding across human LC3/GABARAP paralogs. The following applies: fluorescein-tagged peptide. In short, it runs like this: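 Fluorescence polarization with N-terminally fluorescein-labelled peptides titrated against each recombinant protein (GABARAP, GABARAP-L1, GABARAP-L2, LC3A, LC3B). Kd values come from the FP binding data. Results are the average and standard error of the mean of three or more independent trials.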

In assay [2] the test system is OVCAR8 cells (p62, LC3B, GABARAP). The assay can be described thus: Western blot of autophagy markers in OVCAR8 cells. The assay is classed as cell-based. The following applies: OVCAR8, 25 μM peptide plus 10 μM cisplatin, 48 h.

Regarding `CC(C)C[C@H](NC(=O)[C@@H]1CSCc2cccc(c2)CS[C@H]2C[C@@H](C(=O)N[C@@H](Cc3ccc(O)cc3)C(=O)N[C@@H]([C@@H](C)O)C(=O)N[C@@H](Cc3c[nH]c4ccccc34)C(=O)N[C@@H](CCC(=O)O)C(=O)N1)N(C(=O)[C@H](C)NC(=O)[C@@H](N)CC(=O)O)C2)C(=O)N[C@@H](C)C(=O)N[C@@H](Cc1c[nH]c2ccccc12)C(=O)N1CCC[C@H]1C(N)=O` [MP3-meta] (H-DA[X1]YTWECLAWP-NH2; thioether 3-8; N-terminus and C-terminus assumed), in assay [1], the “binding to GABARAP and GABARAPL1 (in words)” value was “low-to-mid nanomolar range”; the “binding to GABARAP-L2, LC3A and LC3B (in words)” value is “mostly in the micromolar range”. For the same molecule, the “LC3B-I level compared to cells treated with cisplatin alone” value in assay [2] was “increased LC3B-I”.
